Where a name gives a salt, the structure may show the parent alone. The source made the active and inactive calls. The calls are words filed in the database; no cut-off is given here.
Assays:
MCF7 [1] = assay: Cytotoxicity against human MCF7 cells after 48 hrs by MTT assay; format: functional, cell-based; conditions: MCF7, 48 h
Method in brief: (§1)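 Cells seeded at 5000−10 000 per well, preincubated 12 h at 37 °C, 5% CO2, then exposed to a range of concentrations for 48 h. MTT added, absorbance read at 570 nm after 4 h; percent growth inhibition used to derive IC50. Adriamycin as positive control.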

A2780 = assay: Cytotoxicity against human A2780 cells after 48 hrs by MTT assay; format: functional, cell-based; conditions: A2780, 48 h; method in brief: as §1
A549 = assay: Cytotoxicity against human A549 cells after 48 hrs by MTT assay; format: functional, cell-based; conditions: A549, 48 h; method in brief: as §1
Homo sapiens [2] = species on record: Homo sapiens; assay: Inhibition of P-gp in human MCF7/ADR cells assessed as increase in intracellular Rh123 accumulation by measuring increase in fluorescence intensity after 24 hrs by fluorescence microscopic analysis; format: cell-based
Method in brief: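 Rh123 (5 μM)-exposed MCF-7/ADR cells, untreated or treated with modulator (10 μM) or verapamil (10 μg/mL), photographed by fluorescence microscopy after 24 h.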

Homo sapiens [3] = species on record: Homo sapiens; assay: Inhibition of P-gp in human MCF7/ADR cells assessed as increase in intracellular accumulation of adriamycin after 1 hr by flow cytometry; format: cell-based
Method in brief: (§2)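 4 × 10^5 MCF-7 or MCF-7/ADR cells incubated 1 h at 37 °C with 10.0 μM adriamycin alone or with modulator (5, 10, 20 μM) or verapamil (10 μg/mL); washed twice in ice-cold PBS. Adriamycin accumulation (%) by flow cytometry relative to untreated cells. Mean ± SD, three independent experiments.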

NCI/ADR-RES = assay: Cytotoxicity against human MCF7/ADR cells after 48 hrs by MTT assay; format: functional, cell-based
Method in brief: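 MTT format as for parental lines: 48 h exposure to various concentrations in ADM-selected P-gp-overexpressing MCF-7/ADR cells, absorbance at 570 nm after 4 h MTT, IC50 from percent growth inhibition.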

Homo sapiens [4] = species on record: Homo sapiens; assay: Inhibition of P-gp in human MCF7/ADR cells assessed as potentiation of adriamycin-induced cytotoxicity by measuring fold reduction in adriamycin IC50 at 5 uM after 48 hrs by MTT assay relative to adriamycin alone; format: cell-based
Method in brief: (§3)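 MCF-7/ADR (ADM-selected, P-gp-overexpressing) and MCF-7 cells given graded adriamycin with or without modulator (5 or 10 μM) or verapamil 10 μg/mL for 48 h; MTT read at 570 nm. Reversal fold from adriamycin IC50 alone versus IC50 in combination.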

Homo sapiens [5] = species on record: Homo sapiens; assay: Inhibition of P-gp in human MCF7/ADR cells assessed as increase in intracellular Rh123 accumulation after 1 hr by flow cytometry; format: cell-based
Method in brief: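 Exponentially growing MCF-7/ADR cells (3 × 10^5/mL) loaded with Rh123 (5 μM) with or without modulator (5, 10, 20 μM) or verapamil (10 μg/mL), 1 h at 37 °C. Rh123 accumulation (%) by flow cytometry, excitation 488 nm, emission through 530 nm filter; untreated cells as negative control. Mean ± SD of three independent experiments.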

Homo sapiens [6] = species on record: Homo sapiens; assay: Inhibition of P-gp in human MCF7/ADR cells assessed as increase in intracellular accumulation of adriamycin by measuring increase in fluorescence intensity at 10 uM after 24 hrs by fluorescence microscopic analysis; format: cell-based
Method in brief: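 MCF-7/ADR cells imaged by fluorescence microscopy for adriamycin fluorescence after 24 h incubation with or without modulator (10 μM) or verapamil (10 μg/mL); untreated cells as negative control.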

MCF7 [7] = assay: Increase in adriamycin accumulation in human MCF7 cells at 20 uM after 1 hr by flow cytometry; format: functional, cell-based; method in brief: as §2
Homo sapiens [8] = species on record: Homo sapiens; assay: Inhibition of P-gp in human MCF7/ADR cells assessed as potentiation of adriamycin-induced cytotoxicity by measuring fold reduction in adriamycin IC50 at 10 uM after 48 hrs by MTT assay relative to adriamycin alone; format: cell-based; method in brief: as §3
MCF7 [9] = assay: Increase in adriamycin accumulation in human MCF7 cells at 10 ug/ml after 1 hr by flow cytometry; format: functional, cell-based; method in brief: as §2
Homo sapiens [10] = species on record: Homo sapiens; conditions: 10 ug/ml

Row | Compound | IC50 (MCF7 [1]) | IC50 (A2780) | IC50 (A549) | further results
1 | COC1=C(c2ccccc2O)C(=O)C=C(c2ccc(O)cc2)C1=O | 16.7 µM | 8.6 µM | > 40 µM | 
2 | COc1cc(-c2ccc(O)cc2)c(O)c2oc3ccc(O)cc3c12 | 17.9 µM | 21.4 µM | > 40 µM | 
3 | COC1=C(c2ccc(OC)cc2)C(=O)C=C(c2ccccc2)C1=O | 19.9 µM | 3.4 µM | 40.1 µM | inhibition (Homo sapiens [2]): Dose-dependent effect; inhibition (Homo sapiens [3]): Dose-dependent effect; IC50 (NCI/ADR-RES): 23.5 µM; fold change (FC) (Homo sapiens [4]): 1.3; inhibition (Homo sapiens [5]): Dose-dependent effect; inhibition (Homo sapiens [6]): Active; Activity (MCF7 [7]): inactive; fold change (FC) (Homo sapiens [8]): 39.1
4 | COc1ccc(-c2c(O)cc(-c3ccccc3)c(OC)c2OC)cc1 | > 40 µM | > 40 µM | > 40 µM | 
5 | COc1ccc(-c2c(OC)cc(-c3ccccc3)c(OC)c2OC)cc1 | > 40 µM | > 40 µM | > 40 µM | 
6 | COc1cccc2c1C(=O)c1c(O)c3c(c(O)c1C2=O)C[C@@](O)(C(=O)CO)C[C@@H]3O[C@H]1C[C@H](N)[C@H](O)[C@H](C)O1 [DOXORUBICIN HYDROCHLORIDE] |  | 0.5 µM | 1.3 µM | 
7 | COc1cc(-c2ccc(O)cc2)c(O)c2oc3ccccc3c12 | 17.5 µM | 40.1 µM | > 40 µM | 
8 | COc1cc(-c2ccc(O)cc2)c(O)c2oc3cc(O)ccc3c12 | 11.7 µM | 14.9 µM | 27.8 µM | 
9 | COc1ccc(-c2cc(OC)c(-c3ccccc3)c(OC)c2O)cc1 | 38.5 µM | > 40 µM | 12.5 µM | 
10 | COc1ccc(CCN(C)CCCC(C#N)(c2ccc(OC)c(OC)c2)C(C)C)cc1OC (configuration not stated) |  |  |  | inhibition (Homo sapiens [2]): Dose-dependent effect; Activity (MCF7 [9]): inactive; inhibition (Homo sapiens [5]): Dose-dependent effect; inhibition (Homo sapiens [10]): Active
11 | COc1ccc(-c2cc(OC)c(-c3ccccc3O)c(OC)c2OC)cc1 | > 40 µM | > 40 µM | > 40 µM | 
12 | COc1cc(-c2ccccc2)c(O)c2oc3ccc(O)cc3c12 | 13.4 µM | 25.1 µM | > 40 µM | 
13 | O=C1C[C@@](O)(c2ccccc2)[C@H](O)c2oc3ccc(O)cc3c21 | > 40 µM | > 40 µM | > 40 µM | 

Reference: ChEMBL document CHEMBL4196170, “Cytotoxic p-Terphenyls from the Endolichenic Fungus Floricola striata” (J Nat Prod, 2018)
